Shown are actives, neighbours in structure and some others; about 2.2% of the full set was active somewhere.
TRAIL sens C8 – viability loss with TRAIL in NB7+C8 cells, primary screen, TRAIL sensitizer project, cell-based, ATPlite luminescence. inhibition (viability loss, TRAIL sensitization), % at 10 µM. actives 1% (n = 360,000);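 active = compounds causing at least 50% loss of cell viability in the single-dose screen, relative to plate controls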
FLuc act counter – FLuc activators, initial screening, artefact control for FLuc-dependent activation tests, biochemical, ATPlite luminescence | ATPlite luciferase biochemical, 10 min; 0 = ATP-free wells, 1 = DMSO control | 200,000 tested, under 10 active | activation factor at 10 µM;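 active = luciferase activation factor, scaled between plate controls, of at least 2 with compound at 10 µM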
Target sequence (P08659 whole entry, looked up): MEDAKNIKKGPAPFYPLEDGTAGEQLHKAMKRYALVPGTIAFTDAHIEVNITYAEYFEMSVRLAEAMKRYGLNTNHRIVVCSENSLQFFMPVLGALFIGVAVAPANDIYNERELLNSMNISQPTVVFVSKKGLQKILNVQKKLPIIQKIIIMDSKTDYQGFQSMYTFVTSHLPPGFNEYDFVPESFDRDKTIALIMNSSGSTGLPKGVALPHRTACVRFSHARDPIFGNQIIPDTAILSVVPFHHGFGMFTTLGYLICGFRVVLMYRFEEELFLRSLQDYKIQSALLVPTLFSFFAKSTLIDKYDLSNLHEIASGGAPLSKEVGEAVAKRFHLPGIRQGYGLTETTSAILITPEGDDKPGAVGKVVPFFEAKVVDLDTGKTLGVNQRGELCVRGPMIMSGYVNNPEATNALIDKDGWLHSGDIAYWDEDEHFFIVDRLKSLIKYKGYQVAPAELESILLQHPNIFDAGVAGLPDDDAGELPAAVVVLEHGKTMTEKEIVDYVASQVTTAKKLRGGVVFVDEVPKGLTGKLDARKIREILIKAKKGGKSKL
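System: luciferase plus luciferin reagent, cell-free; medium: PBS as buffer for the ATP substrate; dosing: test compounds dosed from 2 mM stocks in 100% DMSO; timing: 10 min post-reagent at room temperature; measured by: luminescence measurement of luciferase light output; evaluation: luciferase activation, seen as luminescence increase over controls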
PPC-1+TRAIL kill – compounds killing PPC-1 cancer cells with TRAIL present, primary screen, TRAIL potentiator project, ATPLite luminescence, uHTS. PPC-1 cells + TRAIL, ATPLite viability luminescence. cell killing (% activity), % at 4 µM or 5 µM. actives 0.41% (n = 220,000). AID 1443, 2008;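 active = cell killing above 50% in the first pass at 4 µM, then a duplicate retest at 5 µM averaging 50% or more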
FLuc inhib CS – firefly luciferase enzyme inhibitors, primary screen, artefact control for luciferase-based inhibitor screens, biochemical, luminescence, ATPLite; actives 1.5% (n = 200,000); 10 min; inhibition, % at 10 µM; AID 1006, 2008;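 active = inhibition above about 50% when tested at 10 µM, limit read from the data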
APP 5'UTR act – activators of APP 5'UTR luciferase reporter, primary screen, SH-SY5Y cells; SH-SY5Y APP 5'UTR luciferase reporter, luminescence; zero percent = DMSO vehicle wells; activation, % at 2 µM; actives 1% (n = 190,000); AID 1276, 2008;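 active = activation above a set limit, based on mean plus 3 SD of controls, cut at about 140% in these data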
NF-kB neuron act – activators of NF-kB expression in neurons, primary screen, cell-based, HTS; actives 1.6% (n = 190,000); AID 1239, 2008; fold change at 12.5 µM; human neuronal cells, NF-kB reporter expression; active compounds read high; in the data active = fold change above about 3.3
A number is an active result; - = inactive; . = not tested or not shown.

SMILES | TRAIL sens C8 | FLuc act counter | PPC-1+TRAIL kill | FLuc inhib CS | APP 5'UTR act | NF-kB neuron act
CCCNC(=O)c1cc(-c2ccco2)on1 | - | - | - | - | - | 4.94
CC(=O)N1CCN(c2ccc(NCc3ccc(C)s3)cc2)CC1 | - | - | - | - | . | -
CN1CCN(C2CN(Cc3cn(Cc4ccc(F)cc4)nn3)S(=O)(=O)C2)CC1 (stereo not given) | - | . | . | . | . | .
N#Cc1c(/N=C/c2cc3ccccc3s2)sc2c1CCC2 | - | - | - | - | - | -
Cc1cccc(NC(=S)NC(=O)c2oc3ccccc3c2C)n1 | 64 | . | . | . | . | .
OC(c1ccc(F)cc1)c1nc(-c2cnc3ccccc3c2)cs1 (stereo not given) | - | . | . | . | . | .
CCc1ccc(-c2cc(C(=O)O)c3ccccc3n2)s1 | 68.3 | . | . | . | . | .
CCOC(=O)c1sc(NC(=O)c2ccc(S(=O)(=O)N(C)C)cc2)cc1C | - | - | - | - | - | -
CC(C)c1ccc(/C=N/Nc2ccc(C(=O)O)cc2)cc1 | - | - | - | - | - | -
Cc1ccc(C(=O)Nc2ccc3c(c2)CCC3)o1 | - | - | - | 55 | - | 7.8
CCCCCCCCN1C(=O)[C@H](CC(=O)NCCCN2CCCC2=O)C[C@@]2(C(=O)OC)CC(C)(C)CC=C12 | - | . | . | . | . | .
Cc1ccc2nc(-c3ccc(NC(=S)NC4CC(C)(C)NC(C)(C)C4)cc3)sc2c1 | - | - | - | - | 167.8 | -
Nc1cc2c3c(cccc3c1)C(=O)N(CCN1CCCC1)C2=O | - | . | - | . | . | .
CCc1sc(C(=O)Nc2ccc3c(c2)OCCO3)cc1Br | 50 | . | . | . | . | .
CC1(Oc2ccc(-n3ccnc3)cc2)CCN(Cc2cccn2-c2nccs2)C1 (stereo not given) | - | . | . | . | . | .
CCOC(=O)c1ccc2nc(NC(=O)c3cccs3)sc2c1 | - | - | - | - | - | 6.99
CN(C)c1ccc(/C=C/c2ccncc2)cc1 | - | - | - | - | - | -
Cc1ccnc(NC(=O)c2cccs2)c1 | - | - | - | - | - | -
Cc1cccc(/C(N)=N/OC(=O)c2ccc(Cl)cc2Cl)c1 | 62 | - | - | 90 | 139 | -
CCCCOCCCNC(=O)C[C@@H]1C[C@@]2(C(=O)OCC)CCCC=C2N(CCc2ccc(OC)c(OC)c2)C1=O | - | . | . | . | . | .
Cc1occc1-c1nnc(SCC(=O)Nc2ccccn2)o1 | - | - | - | - | - | -
CCc1cc(C(=O)Nc2ccc(C)cc2Br)cs1 | - | - | - | - | - | 5.8
CO[C@H](C(=O)N(C)C[C@@H]1OCc2ccccc2-c2c(n(C)c3ccccc23)C(=O)N([C@H](C)CO)C[C@@H]1C)c1ccccc1 | - | . | . | . | . | .
COc1ccc(-c2cn3c(C)c(C(=O)Nc4cccc(NC(C)=O)c4)sc3n2)cc1 | 69 | - | - | - | - | -
O=C(Nc1ccc2c(c1)CCC2)c1cnccn1 | - | - | - | - | - | -
SMILES | TRAIL sens C8 | FLuc act counter | PPC-1+TRAIL kill | FLuc inhib CS | APP 5'UTR act | NF-kB neuron act
N/C(=N\OC(=O)Cc1ccccc1)c1ccccn1 | - | - | - | - | - | -
CN(C)c1ccc(/C=C/C(=O)c2ccccc2O)cc1 | - | - | - | 65.7 | 136.8 | 3.47
CC(C)c1ccc(/C=C/C(=O)Nc2nncs2)cc1 | 73.5 | - | - | 58.9 | - | 7.03
Nc1nc(N)c2cc([N+](=O)[O-])ccc2n1 | - | . | . | . | . | .
Cc1ccc(-c2cnc(C(O)c3cc(C)cc(C)c3)[nH]2)cc1 (stereo not given) | - | . | . | . | . | .
Cn1cccc1C(=O)Nc1nc(-c2ccccn2)cs1 | - | - | - | - | - | 5.11
O=C(Nc1sc2c(c1C(=O)O)CCCCC2)c1ccccc1F | - | - | - | 61 | - | -
CC(C)=CCC[C@H](C)C[C@@H]1CC2=C(C(=O)OC(C)(C)O2)[C@@H](c2ccc(F)cc2)O1 | - | . | . | . | . | .
CCC(=O)Nc1cccc(-c2ccc(N3CCN(C)CC3)nn2)c1 | - | . | . | . | . | .
CC(O)C(NS(=O)(=O)c1ccc(Cl)cc1)C(=O)OCC(=O)c1ccc2c(c1)NC(=O)CO2 (stereo not given) | - | . | . | . | . | .
Cc1ccc(NC(=S)c2nc3ccccc3s2)cc1 | 44 | - | - | 66 | 168 | -
O=C(O)c1ccc(-c2nc(-c3ccc(Cl)cc3Cl)cs2)cc1 | - | - | - | - | - | -
COc1ccc(-c2nn(-c3ccccc3)cc2C(=O)O)cc1OC | - | - | - | 81.9 | - | -
Cc1cc(C(=O)CSc2cccc[n+]2[O-])c(C)n1-c1ccccc1 | - | - | - | 80 | 149 | 3.8
CC1CCN(C(=S)Nc2ccc(SC(F)F)cc2)CC1 | - | - | - | 66 | - | -
COC(=O)C[C@H]1C[C@H]2c3cc(NC(=O)C4CCC4)ccc3O[C@H]2[C@H](CO)O1 | - | . | . | . | . | .
Cc1cccc(NC(=S)NC(=O)c2ccc(-c3ccccc3)cc2)n1 | 59 | . | . | . | . | .
C#CCNC(=O)C[C@@H]1C[C@@]2(C(=O)OCC)CCCC=C2N(CCC2=CCCCC2)C1=O | - | . | . | . | . | .
Cn1cc(Cc2ccc(C(=O)NC34CC5CC(CC(C5)C3)C4)cn2)c2ccccc21 | - | . | . | . | . | .
COc1ccccc1C1=NOC(CN2C(=O)c3ccccc3S2(=O)=O)C1 (stereo not given) | - | . | - | . | . | .
Cc1ccc(/C=C/C(=O)Nc2ccccc2C(N)=O)cc1 | 84.0 | - | 84.3 | 93.4 | 183.4 | 5.32
N#C/C(=C\c1ccc(N2CCCCC2)o1)C(N)=O | - | - | - | - | - | -
O=C(NCc1ccco1)c1cc(-c2ccccc2)on1 | - | - | - | - | - | 4.5
COc1ccccc1/C=C/C(=O)Nc1ccc2c(c1)OCCO2 | 75 | - | 56 | 85 | - | 8.4
Cc1ccc2c(c1)C(=NC1CCCCC1)c1cc3ccccc3nc1-2 | 64 | - | - | - | 178 | 5.3
SMILES | TRAIL sens C8 | FLuc act counter | PPC-1+TRAIL kill | FLuc inhib CS | APP 5'UTR act | NF-kB neuron act
CCN(CC(=O)Nc1ccccc1C(F)(F)F)CC(=O)c1[nH]c(C)c(C(C)=O)c1C | - | . | . | . | . | .
Fc1cccc(NCCc2c[nH]c3ccccc23)n1 | - | . | . | . | . | .
COc1ccc2nc(NC(=O)c3cnccn3)sc2c1 | 53 | - | - | 63 | - | -
C/C(=N/OC(=O)c1ccc(C)cc1)c1cccs1 | - | - | - | 97.6 | - | -
Oc1[nH]c2ccccc2c1N=Nc1nc2ccccc2s1 | - | - | - | 54 | . | 3.7
CCCCOc1ccc(-c2nnc(-c3ccncc3)o2)cc1 | - | - | - | - | - | -
CCN(CC)CC(C)(C)C(=O)/C=C/c1ccc(/C=C/C(=O)C(C)(C)CN(CC)CC)cc1 | 92.0 | . | . | . | . | .
CC(C)c1cc(C(=O)Nc2cccc(Cl)c2)no1 | - | - | - | - | 186.7 | 10.7
Cc1ccc(C(=O)Nc2sc3c(c2C(=O)O)CCCCC3)o1 | - | - | - | 86 | - | -
